# According to PMC3177601 (Bioorganic & medicinal chemistry letters, 2009):
# Read-outs that look alike come from different tables or passages of the source.
# Legend:
# M1–M4 = experiment: mAChR selectivity CRCs at M1-M5 CHO cells with submaximal ACh; format: cell-based; conditions: CRCs at M1-M5 CHO cells with EC20 of ACh
# In short: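 Test compound concentration-response curves are run against an EC20 of ACh in mAChR-expressing CHO cells, read out as intracellular calcium mobilization. M2 and M4 lines are co-transfected with Gqi5. Response is expressed as % of ACh maximum. Values are means of at least three independent determinations.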
# M3 = M3 (Homo sapiens, UniProt P20309); experiment: M3 calcium mobilization assay in M3 CHO cells; format: cell-based; conditions: at 30 μM
# Chain of M3 (P20309 whole entry): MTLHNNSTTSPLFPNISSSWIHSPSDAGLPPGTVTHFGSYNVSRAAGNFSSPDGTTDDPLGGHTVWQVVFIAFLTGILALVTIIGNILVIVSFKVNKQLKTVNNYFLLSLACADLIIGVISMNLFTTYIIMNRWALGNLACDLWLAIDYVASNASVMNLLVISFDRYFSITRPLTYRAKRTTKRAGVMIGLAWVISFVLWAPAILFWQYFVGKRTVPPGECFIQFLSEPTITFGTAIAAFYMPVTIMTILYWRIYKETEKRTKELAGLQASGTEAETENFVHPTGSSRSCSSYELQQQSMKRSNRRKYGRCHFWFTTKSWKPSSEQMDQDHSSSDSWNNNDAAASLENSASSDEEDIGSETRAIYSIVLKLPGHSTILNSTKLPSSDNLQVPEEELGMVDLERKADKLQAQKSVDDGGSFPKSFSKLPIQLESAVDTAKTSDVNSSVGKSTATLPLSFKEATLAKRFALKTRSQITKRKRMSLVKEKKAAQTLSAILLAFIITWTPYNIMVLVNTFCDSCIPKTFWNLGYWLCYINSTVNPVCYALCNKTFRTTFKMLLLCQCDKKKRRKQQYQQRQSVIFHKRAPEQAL
# In short: (§1)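 Test compound at 30 μM is added with an EC20 concentration of ACh. Readout is intracellular calcium mobilization in CHO cells expressing the given mAChR subtype; M2 and M4 cells are co-transfected with Gqi5 for calcium coupling. Values are means of at least three independent determinations.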
# M4 = target: T1, M4 (Homo sapiens, UniProt P08173); experiment: M4 calcium mobilization assay in M4 CHO cells co-transfected with Gqi5; format: cell-based
# T1 sequence (P08173 1-479): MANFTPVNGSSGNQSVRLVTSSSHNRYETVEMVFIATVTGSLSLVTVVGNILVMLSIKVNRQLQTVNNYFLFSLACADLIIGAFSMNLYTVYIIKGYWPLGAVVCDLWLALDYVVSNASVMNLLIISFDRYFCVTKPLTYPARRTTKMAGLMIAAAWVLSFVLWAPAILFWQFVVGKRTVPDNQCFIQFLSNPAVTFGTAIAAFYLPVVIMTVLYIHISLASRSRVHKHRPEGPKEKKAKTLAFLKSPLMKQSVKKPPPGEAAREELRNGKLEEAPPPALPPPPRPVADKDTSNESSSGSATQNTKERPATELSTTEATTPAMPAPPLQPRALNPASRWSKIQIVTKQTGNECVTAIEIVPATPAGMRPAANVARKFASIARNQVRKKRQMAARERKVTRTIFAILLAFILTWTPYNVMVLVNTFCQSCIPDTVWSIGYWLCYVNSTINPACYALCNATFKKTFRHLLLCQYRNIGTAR
# In short: as §1
# M1 = target: T2, M1 (Homo sapiens, UniProt P11229); experiment: M1 PAM intracellular calcium mobilization assay in M1 CHO cells; format: cell-based; conditions: at 30 μM
# T2 sequence (P11229 1-460): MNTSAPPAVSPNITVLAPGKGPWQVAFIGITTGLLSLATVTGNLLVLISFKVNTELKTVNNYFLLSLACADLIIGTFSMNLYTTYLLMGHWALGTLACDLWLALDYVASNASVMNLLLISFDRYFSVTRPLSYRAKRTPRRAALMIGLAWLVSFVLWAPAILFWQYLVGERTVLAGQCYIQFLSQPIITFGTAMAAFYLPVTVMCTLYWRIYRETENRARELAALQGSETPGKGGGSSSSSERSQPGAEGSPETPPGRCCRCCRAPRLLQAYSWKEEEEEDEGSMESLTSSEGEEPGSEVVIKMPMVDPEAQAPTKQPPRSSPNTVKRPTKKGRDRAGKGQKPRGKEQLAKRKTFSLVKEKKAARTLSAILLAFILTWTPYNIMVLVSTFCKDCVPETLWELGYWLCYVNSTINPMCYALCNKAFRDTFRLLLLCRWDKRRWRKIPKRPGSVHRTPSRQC
# In short: as §1
# M2 = target: T3, M2 (Homo sapiens, UniProt P08172); experiment: M2 calcium mobilization assay in M2 CHO cells co-transfected with Gqi5; format: cell-based
# T3 sequence (P08172 1-466): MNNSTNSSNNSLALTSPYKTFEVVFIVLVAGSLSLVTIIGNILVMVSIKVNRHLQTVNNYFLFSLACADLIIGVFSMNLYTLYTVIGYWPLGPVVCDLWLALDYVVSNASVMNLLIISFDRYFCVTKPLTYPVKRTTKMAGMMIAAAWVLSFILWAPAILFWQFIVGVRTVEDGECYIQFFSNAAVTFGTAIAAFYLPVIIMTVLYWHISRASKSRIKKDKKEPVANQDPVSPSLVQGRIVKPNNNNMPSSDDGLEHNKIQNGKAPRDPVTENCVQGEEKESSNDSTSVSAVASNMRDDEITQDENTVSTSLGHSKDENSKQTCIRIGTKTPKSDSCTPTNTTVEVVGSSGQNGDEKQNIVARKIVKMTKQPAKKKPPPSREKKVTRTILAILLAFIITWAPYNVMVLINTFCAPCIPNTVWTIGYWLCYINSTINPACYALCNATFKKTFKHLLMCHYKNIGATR
# In short: as §1
# M5 [1] = target: T4, M5 (Homo sapiens, UniProt P08912); experiment: M5 fold-shift experiments of the ACh CRC in M5 CHO cells; format: cell-based; conditions: 30 μM compound
# T4 sequence (P08912 1-532): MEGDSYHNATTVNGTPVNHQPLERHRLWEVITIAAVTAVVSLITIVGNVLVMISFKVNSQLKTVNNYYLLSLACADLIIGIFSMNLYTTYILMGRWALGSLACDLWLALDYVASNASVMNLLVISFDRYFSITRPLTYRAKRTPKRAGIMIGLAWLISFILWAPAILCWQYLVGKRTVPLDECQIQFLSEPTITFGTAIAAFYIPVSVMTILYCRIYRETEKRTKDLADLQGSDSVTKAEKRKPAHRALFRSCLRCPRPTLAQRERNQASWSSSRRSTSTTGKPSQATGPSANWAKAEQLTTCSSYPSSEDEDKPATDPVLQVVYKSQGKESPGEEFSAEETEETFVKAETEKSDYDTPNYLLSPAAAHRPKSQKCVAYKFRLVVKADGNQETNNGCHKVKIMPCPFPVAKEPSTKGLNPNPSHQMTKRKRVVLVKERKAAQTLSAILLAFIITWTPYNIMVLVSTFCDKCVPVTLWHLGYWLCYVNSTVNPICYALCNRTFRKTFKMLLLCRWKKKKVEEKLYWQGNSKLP
# In short: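 Fold-shift assay in M5 CHO cells: a full ACh concentration-response curve is run with or without 30 μM test compound, read out as intracellular calcium mobilization. Potentiation is taken as the leftward shift of the ACh curve. Values are means of at least three independent determinations.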
# M5 [2] = target: T4, M5; conditions: 30 μM compound; cited from earlier work
# M5 [3] = target: T4, M5; conditions: cited from earlier work
# [4] = at 30 μM, cells co-transfected with Gqi5
smiles,measurement,setting,value
O=C1C(=O)N(Cc2ccc(-c3ccccc3)cc2)c2cc(OC(F)(F)F)ccc21 [compound 12],mAChR selectivity,M1–M4,lost
O=C1C(=O)N(Cc2ccc(Oc3ccccc3)cc2)c2ccc(OC(F)(F)F)cc21 [VU0400265],elevation of an ACh EC20 / activation at M3,M3,no elevation
same,elevation of an ACh EC20 at M4,M4; [4],no elevation
same,elevation of an ACh EC20 at M1,M1,no elevation
same,elevation of an ACh EC20 at M2,M2; [4],no elevation
same,leftward shift of the ACh CRC at M5,M5 [1],~ 5 fold
COc1ccc(CN2C(=O)C(=O)c3cc(OC(F)(F)F)ccc32)cc1 [VU0238429],leftward shift of the ACh CRC at M5,M5 [2],14 fold
same,increase of ACh affinity for M5,M5 [3]; 30 μM compound,~ 11 fold
same,displacement of [3H]-NMS from binding to M5,M5 [3],did not displace
COc1ccc(CN2C(=O)C(=O)c3ccc(OC(F)(F)F)cc32)cc1 [compound 11],mAChR selectivity,M1–M4,lost
O=C1C(=O)N(Cc2ccc(Br)cc2)c2ccccc21 [VU0119498],activity at M4,"M4; Gi/o-coupled M4, cells co-transfected with Gqi5",devoid of activity
same,activity at M2,"M2; Gi/o-coupled M2, cells co-transfected with Gqi5",devoid of activity
O=C1C(=O)N(Cc2ccc(-c3ccccc3)cc2)c2ccc(OC(F)(F)F)cc21 [6a],elevation of an ACh EC20 / activation at M3,M3,only modest activation
same,leftward shift of the ACh CRC at M5,M5 [1],> 50 fold
O=C1C(=O)N(Cc2ccc(-c3ccsc3)cc2)c2ccc(OC(F)(F)F)cc21 [6b],leftward shift of the ACh CRC at M5,M5 [1],> 50 fold
